Assay results as given in article PMC3382723 (The Journal of General Physiology, 2012).
“And” between values parts separate entries of the source, which are not always exact repeats. Equal entries are not always repeated. Where two headings read alike, the source gives them in different places.

Columns and labels:
[1] = target: heteromeric Kv7.2/7.3 channels (Homo sapiens, UniProt O43525+O43526); assay: DiC8-PI; assay type: cell-based
Outline: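 CHO cells stably cotransfected with human Kv7.2 and Kv7.3. Patches at 22 ± 0.5°C were excised inside-out and held at 0 mV. Bath was 165 mM KCl, 5 mM HEPES, 10 mM EGTA, pH 7.2, with 0.1 µM ATPγS. The PI(4,5)P2 analog was given by piezo microperfusion, rising from 0.1 to 300 µM, 30 s–2 min per step. Popen was taken over the last 20 s, corrected for channel number, with control subtracted. 11–29 patches per concentration. Weighted two-component Hill fit, shared nH.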

[2] = test system: concatenated Kv7.2-7.3 channels; assay: DiC8-PI; assay type: cell-based; details: n = 9-21
Outline: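 HM1-CHO cells were transiently transfected with concatenated Kv7.2-7.3 cDNA plus an EGFP plasmid using Lipofectamine 2000. Inside-out patches at 0 mV and 22°C, in 165 mM KCl/HEPES/EGTA bath, pH 7.2, with 0.1 µM ATPγS. Stepwise PI(4,5)P2 analog, 0.1–300 µM, by fast perfusion. Popen was taken over the last 20 s and corrected for channel number. n = 9–21 patches per concentration.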

homomeric Kv7.2 channels [3] = target: T1, homomeric Kv7.2 channels (Homo sapiens, UniProt O43526); assay: DiC8-PI; assay type: cell-based; details: single-component Hill fit
T1 sequence (O43526 whole entry): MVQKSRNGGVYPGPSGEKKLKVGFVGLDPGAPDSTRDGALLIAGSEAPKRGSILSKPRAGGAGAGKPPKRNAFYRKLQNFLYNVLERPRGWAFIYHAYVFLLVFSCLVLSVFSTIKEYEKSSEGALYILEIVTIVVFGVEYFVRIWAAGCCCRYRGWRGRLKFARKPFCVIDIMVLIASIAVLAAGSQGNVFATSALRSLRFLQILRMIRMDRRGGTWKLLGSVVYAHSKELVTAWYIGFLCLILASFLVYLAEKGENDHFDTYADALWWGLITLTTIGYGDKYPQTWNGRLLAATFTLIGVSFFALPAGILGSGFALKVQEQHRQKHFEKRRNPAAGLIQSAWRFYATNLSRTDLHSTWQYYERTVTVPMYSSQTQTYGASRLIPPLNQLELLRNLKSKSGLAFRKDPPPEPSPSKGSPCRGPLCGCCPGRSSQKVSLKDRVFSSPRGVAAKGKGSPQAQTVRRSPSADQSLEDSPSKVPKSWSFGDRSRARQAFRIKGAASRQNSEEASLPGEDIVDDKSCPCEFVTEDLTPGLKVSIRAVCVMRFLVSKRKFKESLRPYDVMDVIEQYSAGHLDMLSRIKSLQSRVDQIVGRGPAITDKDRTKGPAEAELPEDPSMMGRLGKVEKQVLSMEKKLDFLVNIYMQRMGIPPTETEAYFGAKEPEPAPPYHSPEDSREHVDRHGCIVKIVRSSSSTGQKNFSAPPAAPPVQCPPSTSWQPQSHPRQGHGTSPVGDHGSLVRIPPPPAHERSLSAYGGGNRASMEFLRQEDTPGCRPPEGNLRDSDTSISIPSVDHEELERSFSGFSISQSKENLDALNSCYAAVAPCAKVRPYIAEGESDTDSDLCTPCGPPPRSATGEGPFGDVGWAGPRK
Outline: (§1)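 HM1-CHO cells (human M1 receptor) were transiently transfected with human Kv7.2 or Kv7.3 A315T, plus EGFP. Excised inside-out patches were held at 0 mV, 22°C, with 0.1 µM ATPγS in the pH 7.2 KCl bath. The PI(4,5)P2 analog was applied in incremental concentrations. Popen was corrected for channel number. Single-component Hill fit. n = 7–19 patches (Kv7.2) and 7–15 patches (Kv7.3T).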

[4] = target: T2, homomeric Kv7.3^T (A315T) channels (Homo sapiens, UniProt O43525, A315T); assay: DiC8-PI; assay type: cell-based; details: single-component Hill fit
T2 sequence (O43525 1-872 A315T): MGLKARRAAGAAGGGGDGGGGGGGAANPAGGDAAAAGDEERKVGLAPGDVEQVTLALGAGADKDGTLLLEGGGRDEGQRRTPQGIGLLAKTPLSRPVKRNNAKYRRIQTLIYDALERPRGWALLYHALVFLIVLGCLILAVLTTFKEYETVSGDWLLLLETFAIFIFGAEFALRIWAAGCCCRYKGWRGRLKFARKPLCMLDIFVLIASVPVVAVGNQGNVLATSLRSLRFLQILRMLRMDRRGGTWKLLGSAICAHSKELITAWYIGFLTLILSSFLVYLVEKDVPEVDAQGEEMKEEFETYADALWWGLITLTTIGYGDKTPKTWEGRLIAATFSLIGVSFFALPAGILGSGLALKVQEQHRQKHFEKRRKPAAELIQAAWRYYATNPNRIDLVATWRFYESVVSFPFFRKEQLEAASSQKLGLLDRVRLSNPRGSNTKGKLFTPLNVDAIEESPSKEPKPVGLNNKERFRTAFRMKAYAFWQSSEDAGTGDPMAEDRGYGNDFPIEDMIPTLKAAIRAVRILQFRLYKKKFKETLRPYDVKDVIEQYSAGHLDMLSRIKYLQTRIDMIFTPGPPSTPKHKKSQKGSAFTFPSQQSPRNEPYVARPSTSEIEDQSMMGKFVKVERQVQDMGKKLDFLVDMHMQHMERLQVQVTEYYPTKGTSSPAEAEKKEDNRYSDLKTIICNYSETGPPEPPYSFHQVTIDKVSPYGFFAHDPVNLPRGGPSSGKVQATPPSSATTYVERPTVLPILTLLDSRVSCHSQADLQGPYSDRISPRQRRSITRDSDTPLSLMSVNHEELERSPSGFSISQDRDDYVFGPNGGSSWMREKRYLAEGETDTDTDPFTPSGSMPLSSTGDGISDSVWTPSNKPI
Outline: as §1

[5] = target: heteromeric Kv7.2/Kv7.3(EEE) channels (Homo sapiens, UniProt O43525+O43526, K462E/K469E/R471E); assay: DiC8-PI; assay type: cell-based; details: single-component fit
Chain of heteromeric Kv7.2/Kv7.3(EEE) channels (O43525 whole entry K462E/K469E/R471E, the tested form may be a part): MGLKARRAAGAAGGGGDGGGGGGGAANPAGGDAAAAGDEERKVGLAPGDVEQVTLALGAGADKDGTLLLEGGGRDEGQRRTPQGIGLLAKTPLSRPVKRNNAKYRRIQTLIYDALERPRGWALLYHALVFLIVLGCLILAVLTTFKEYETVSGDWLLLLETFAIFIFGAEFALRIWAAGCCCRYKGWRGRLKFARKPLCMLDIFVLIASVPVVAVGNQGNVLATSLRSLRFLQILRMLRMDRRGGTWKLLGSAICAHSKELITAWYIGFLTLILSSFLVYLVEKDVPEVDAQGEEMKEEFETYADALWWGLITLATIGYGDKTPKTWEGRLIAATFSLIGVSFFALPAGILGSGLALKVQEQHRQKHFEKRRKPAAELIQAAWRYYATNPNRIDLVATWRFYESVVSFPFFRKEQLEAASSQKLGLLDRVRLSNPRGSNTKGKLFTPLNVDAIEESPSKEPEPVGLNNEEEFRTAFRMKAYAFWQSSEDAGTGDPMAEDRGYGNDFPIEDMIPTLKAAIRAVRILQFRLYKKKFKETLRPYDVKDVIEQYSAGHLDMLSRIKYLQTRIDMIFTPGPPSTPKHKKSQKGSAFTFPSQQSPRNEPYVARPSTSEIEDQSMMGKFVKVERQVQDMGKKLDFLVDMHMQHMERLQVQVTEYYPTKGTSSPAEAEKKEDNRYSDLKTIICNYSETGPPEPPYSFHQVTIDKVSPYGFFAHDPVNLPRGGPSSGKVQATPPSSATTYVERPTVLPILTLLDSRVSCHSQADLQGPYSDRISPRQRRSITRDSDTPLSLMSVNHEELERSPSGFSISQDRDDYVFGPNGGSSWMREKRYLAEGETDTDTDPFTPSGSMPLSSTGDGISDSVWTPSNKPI
Chain of heteromeric Kv7.2/Kv7.3(EEE) channels (O43526 whole entry, the tested form may be a part): as the sequence (O43526 whole entry) above
Outline: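 CHO cells expressing WT Kv7.2 with Kv7.3 […]. Excised inside-out patches were held at 0 mV, 22°C, in 165 mM KCl, 5 mM HEPES, 10 mM EGTA, pH 7.2, with 0.1 µM ATPγS. The PI(4,5)P2 analog was applied in incremental concentrations by fast piezo microperfusion. Popen was taken over the last 20 s and corrected for channel number. n = 8–13 patches.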

Kv7.2/Kv7.3 channels = assay: Activation model fitted to the DiC8-PI; assay type: cell-based, human
Outline: (§2)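 A binding/gating scheme was fitted to mean inside-out patch Popen–concentration data for the water-soluble PI(4,5)P2 analog: Kv7.2/Kv7.3 from 20–49 patches, Kv7.2/Kv7.3(EEE) from 8–13 patches. The scheme has two pairs of independent high-affinity (K3, Kv7.3) and low-affinity (K2, Kv7.2) sites and three open states (E3, E2, E1). Occupancies follow mass action with microscopic reversibility. Popen is the sum of the open-state occupancies.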

[6] = test system: Kv7.2/Kv7.3(EEE) mutant channels; assay: Activation model fitted to the DiC8-PI; assay type: cell-based
Outline: as §2

homomeric Kv7.2 channels [7] = target: T1, homomeric Kv7.2 channels; details: ref Li et al., 2005; cited from earlier work
homomeric Kv7.3 channels = details: ref Li et al., 2005; cited from earlier work
[8] = test system: coexpressed Kv7.2 and Kv7.3 subunits; details: ref Li et al., 2005; cited from earlier work
[9] = test system: homomeric Kv7(EEE) channels; details: expressed as homomers; ref Hernandez et al., 2008; cited from earlier work
[10] = test system: coexpressed Kv7.2 and Kv7.3; details: cited from earlier work
[11] = test system: concatemeric Kv7.2/Kv7.3 dimer; details: ref Hadley et al., 2003; cited from earlier work
[12] = patches with only a single active channel

Chain of heteromeric Kv7.2/7.3 channels (O43525 whole entry, the tested form may be a part): as the sequence (O43525 whole entry K462E/K469E/R471E, the tested form may be a part) above, with E462K, E469K, E471R counted along it
Chain of heteromeric Kv7.2/7.3 channels (O43526 whole entry, the tested form may be a part): as the sequence (O43526 whole entry) above

Structure (SMILES): CCCCCCCC(=O)OC[C@H](COP(=O)(O)O[C@@H]1[C@H](O)[C@H](O)[C@@H](OP(=O)(O)O)[C@H](OP(=O)(O)O)[C@H]1O)OC(=O)CCCCCCC [DiC8-PI(4,5)P2, dioctanoylphosphatidyl-4,5-bisphosphate]
- Popen(max1) ([1]; component 1, single- and pauci-channel patches, 0 mV): 0.2 ± 0.0073 and ~0.2
- Popen(max2) ([1]; component 2, single- and pauci-channel patches, 0 mV): 0.6 ± 0.0012
- Hill coefficient ([1]; constrained the same for both components, single- and pauci-channel patches): 1.4 ± 0.06 and ~1.4
- Popen at full opening ([1]; higher ligand concentrations, 0 mV): ~0.8
- partial channel opening, % of the maximum Popen ([1]; low concentrations, binding to Kv7.3 subunit): ~25%
- Hill coefficient nH [1, 12]: 1.6 ± 0.36
- Popen(max1) [1, 12]: 0.28 ± 0.045
- Popen(max2) [1, 12]: 0.61 ± 0.0074
- factor between apparent affinities of high- and low-affinity sites ([1]; two-component curves): about 60
- concentration-response curve compared with K2/3-CHO cells [2]: very similar biphasic
- Hill coefficient nH (homomeric Kv7.2 channels [3]): 0.76 ± 0.08
- EC50 (homomeric Kv7.2 channels [3]; 0 mV): 76.2 µM and 76 µM
- Hill coefficient nH [4]: 0.95 ± 0.2
- EC50 ([4]; 0 mV): 3.6 ± 1 µM
- Hill coefficient nH [5]: 1.1 ± 0.1
- EC50 ([5]; maximum Popen undetermined): 265 ± 74 µM
- Po (max) (Kv7.2/Kv7.3 channels; model 4): 0.82
- E1, gating equilibrium constant (Kv7.2/Kv7.3 channels; model 4, all four sites occupied): 4.42 ± 0.61
- E2, gating equilibrium constant (Kv7.2/Kv7.3 channels; model 4, two high- and one low-affinity site occupied): 0.46 ± 0.39
- E3, gating equilibrium constant (Kv7.2/Kv7.3 channels; model 4, two high-affinity sites occupied): 0.26 ± 0.07
- concentration at which Po3 peaks (Kv7.2/Kv7.3 channels; model 4 prediction): around 7 µM
- peak open probability Po3 (only Kv7.3 subunits bound) (Kv7.2/Kv7.3 channels; model 4 prediction, around 7 µM): 0.145
- E1 ([6]; model 4 free fit): 0.89 ± 0.43
- E2 ([6]; model 4 free fit): 0.00
- E3 ([6]; model 4 free fit): 0.04 ± 0.14
- Po (max) ([6]; model 4 free fit): 0.47
- maximum open probability Po3 (both Kv7.3 sites occupied) ([6]; model 4 prediction, at 10 µM): 0.027
- Kd ([6]; read-out: K3, model 4 free fit): 0.94 µM
- Hill slope (homomeric Kv7.2 channels [7]): 0.97
- EC50 (homomeric Kv7.3 channels): 2.6 µM
- Hill slope (homomeric Kv7.3 channels): 1.33
- EC50 [8]: 40 µM
- fold less sensitive than WT channels [9]: > 100 fold

Structure (SMILES): CC[N+](CC)(CC)CC [TEA, tetraethylammonium]
- Hill slope of TEA inhibition ([10]; ref Shapiro et al. [2000]): 0.58
- Hill slope of TEA inhibition ([10]; single binding site equation, ref Hadley et al., 2003): 0.98 ± 0.02
- Hill slope of TEA inhibition [11]: 0.97 ± 0.12
